Laboratory results as given in paper PMC5473467 (Nature, 2017).

Legend:
Pf 3D7 = experiment: P. falciparum 3D7 growth inhibition; type: cell-based; settings: Plasmodium falciparum, 3D7, read-out: Pf 3D7 IC50
C. parvum [1] = experiment: C. parvum cytopathic effect; type: cell-based, Cryptosporidium parvum; settings: for EC50: Cryptosporidium parvum, HCT-8, read-out: Cp CPE EC50
In short: (§1)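 HCT-8 cells were kept in RPMI-1640 with 10% heat-inactivated horse serum. Oocysts were primed in 10 mM HCl in HBSS for 10 min at 37 °C, washed, then excysted in L-15/UltraCULTURE medium with 2 mM taurocholate, 10% horse serum and 200 μM ascorbate. Compound dilutions were made in taurocholate-free medium. EC50 came from ten-point threefold dose–response series.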

in vitro = type: cell-based; settings: human, HepG2 CC50, 96 hours
C. parvum [2] = experiment: C. parvum High Content Imaging; type: cell-based; settings: Cryptosporidium parvum, HCT-8, read-out: Cp HCI IC50
In short: as §1

C. hominis = C. hominis cytopathic effect; type: cell-based, Cryptosporidium hominis; settings: for EC50: Cryptosporidium hominis, HCT-8, read-out: Ch CPE EC50
In short: as §1

CpPI(4)K (cgd8_4500) = target: T1, CpPI(4)K (cgd8_4500) (Cryptosporidium parvum, UniProt Q5CVD3); experiment: CpPI; type: biochemical, C. parvum; settings: for IC50: Cp PI(4)K IC50, 3 μM ATP
T1 sequence (Q5CVD3 1-1114): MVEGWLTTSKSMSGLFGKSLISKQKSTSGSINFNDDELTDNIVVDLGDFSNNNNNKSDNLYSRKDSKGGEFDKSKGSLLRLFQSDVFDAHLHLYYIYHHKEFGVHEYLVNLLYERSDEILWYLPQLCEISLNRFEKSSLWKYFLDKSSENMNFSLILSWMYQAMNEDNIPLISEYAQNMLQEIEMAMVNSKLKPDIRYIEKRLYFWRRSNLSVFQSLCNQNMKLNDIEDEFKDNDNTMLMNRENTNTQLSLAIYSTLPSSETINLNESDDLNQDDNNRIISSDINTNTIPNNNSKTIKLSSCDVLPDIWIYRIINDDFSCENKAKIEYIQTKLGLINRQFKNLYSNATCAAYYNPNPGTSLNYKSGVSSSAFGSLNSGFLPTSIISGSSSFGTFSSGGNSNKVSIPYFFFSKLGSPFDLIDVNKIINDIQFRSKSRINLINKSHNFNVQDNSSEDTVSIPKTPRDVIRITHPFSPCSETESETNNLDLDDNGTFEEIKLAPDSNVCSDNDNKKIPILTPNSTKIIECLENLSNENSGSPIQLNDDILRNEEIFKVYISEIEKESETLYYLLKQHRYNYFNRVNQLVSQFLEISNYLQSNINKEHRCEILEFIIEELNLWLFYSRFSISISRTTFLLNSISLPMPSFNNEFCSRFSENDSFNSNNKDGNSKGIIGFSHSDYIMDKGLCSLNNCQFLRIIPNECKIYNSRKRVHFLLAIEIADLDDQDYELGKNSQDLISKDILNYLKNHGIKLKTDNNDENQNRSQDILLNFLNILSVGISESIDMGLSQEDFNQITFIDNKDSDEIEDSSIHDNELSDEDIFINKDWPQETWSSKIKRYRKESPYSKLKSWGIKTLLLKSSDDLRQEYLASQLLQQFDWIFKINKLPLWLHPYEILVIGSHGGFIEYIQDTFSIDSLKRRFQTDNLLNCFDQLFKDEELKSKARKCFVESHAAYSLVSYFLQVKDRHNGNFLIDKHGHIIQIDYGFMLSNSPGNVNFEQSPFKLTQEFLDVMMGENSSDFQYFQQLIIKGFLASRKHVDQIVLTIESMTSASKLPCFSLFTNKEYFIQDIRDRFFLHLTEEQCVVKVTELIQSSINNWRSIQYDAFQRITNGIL

C. parvum UGA2 Fluc = experiment: Mouse model following tissue parasite load using whole-animal imaging; type: in vivo, IFN-γKO mice; settings: 100 mg/kg daily from day 7

Row | SMILES | IC50 (Pf 3D7) | activity against C. parvum (C. parvum [1]) | EC50 (C. parvum [1]) | CC50 (in vitro) | IC50 (C. parvum [2]) | activity against C. hominis (C. hominis) | EC50 (C. hominis) | inhibition of CpPI(4)K enzymatic activity (CpPI(4)K (cgd8_4500)) | IC50 (CpPI(4)K (cgd8_4500)) | tissue load (C. parvum UGA2 Fluc)
1 | CS(=O)(=O)c1ccc(-c2cnc(N)c(-c3ccc(C(F)(F)F)nc3)c2)cc1 [MMV390048] | 0.042 ± 0.022 µM | inactive | 12.8 ± 6.26 µM | 26.2 ± 16.1 µM | 13.4 µM | inactive | 11.8 ± 2.76 µM | do not inhibit | 8.33 ± 2.35 µM | 
2 | CC(=O)Oc1ccccc1C(=O)Nc1ncc([N+](=O)[O-])s1 [Nitazoxanide] | > 10 µM |  | 14.3 ± 7.13 µM | 12.7 ± 2.38 µM | 2.93 ± 0.808 µM |  | > 20 µM |  | > 10 µM | no change
